Published values of several laboratories.
Each line is one published result; the experiments were not run side by side.
Effect on: enzyme activity
Mode: inhibitor
KIT: Mast/stem cell growth factor receptor Kit (KIT, Homo sapiens, UniProt P10721)
KIT T670I: Mast/stem cell growth factor receptor Kit (KIT, Homo sapiens, UniProt P10721, T670I)

SMILES	target	method	tested at	inhibition [%]
CS(=O)(=O)Nc1cccc(-c2csc(NC(=O)CSc3nc4nccnc4c(=O)n3CCc3ccccc3)n2)c1	KIT		10 µM	-5
COc1cc(-c2cc(-c3ccc(N4CCNCC4)cc3)cnc2N)cc(OC)c1OC	KIT T670I		0.1 µM	3
COc1cc2ncnc(Nc3ccc(Oc4ccccc4)cc3C)c2cc1OC	KIT T670I		1 µM	-9
CNC(=O)c1cc2c(Oc3ccc(NC(=O)C4(C(=O)Nc5ccc(F)cc5)CC4)cc3)ccnc2cc1OC	Mast/stem cell growth factor receptor Kit (KIT, Homo sapiens, UniProt P10721, V560G)	radiometric	1 µM	92
O=C(CSc1nc2nccnc2c(=O)n1CCc1ccccc1)Nc1nccs1	Mast/stem cell growth factor receptor Kit (KIT, Homo sapiens, UniProt P10721, T670I/V559D)		10 µM	1
CN(C)C1CCN(CC#Cc2nn(C3CCCC3)c3nc(NCc4ccccc4)ncc23)C1 (stereo not drawn)	KIT	FRET	0.1 µM	1
CC/C(=N\NC(=O)NCc1cccc(O)c1)c1ccc(O)c(C)c1O	Mast/stem cell growth factor receptor Kit (KIT, Homo sapiens, UniProt P10721, D816V)		0.1 µM	1.4
COc1cc2ncnc(Nc3ccc(Oc4ccccc4)c(C)c3C)c2cc1OC	KIT T670I		1 µM	-7
C=CC(=O)Nc1cc(Nc2nccc(Nc3cc(Cl)c(F)cc3C(C)(C)O)n2)c(OC)cc1N1CC[C@@H](N(C)C)C1	KIT		1 µM	2
